Laboratory results reported in ChEMBL document CHEMBL1144159, “Impacts of baicalein analogs with modification of the 6th position of A ring on the activity toward NF-kappaB-, AP-1-, or CREB-mediated transcription” (Bioorg Med Chem Lett, 2008).

Experiments:
[1] = biological target: Transcription factor Jun (Homo sapiens) (UniProt P05412); test: Effect on transcriptional activity of AP1 transfected in human Hep G2 cells after 1 hr by luciferase reporter gene assay relative to control; format: cell-based; conditions: HepG2
Procedure, shortened: (§1)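 HepG2 lines stably carrying luciferase reporters (NF-κB-luc, AP-1-luc, CRE-luc) were pretreated with a range of compound concentrations for 1 h, then incubated 4 h with or without stimulus: TNFα for NF-κB, TPA for AP-1, forskolin for CREB. Luciferase activity is expressed as % of the drug-free control, with or without stimulus. Amax is the maximal fold activity versus control; AC50 is the concentration giving 50% of maximal activity. Mean ± SD of ≥3 independent experiments.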

[2] = system: KB; test: Cytotoxicity against multi-drug resistant human KB cells overexpressing mdr1 after 3 days; format: functional, cell-based; conditions: 72 h
Procedure, shortened: (§2)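 KB cells and their multidrug-resistant KB/MDR subline overexpressing mdr1, incubated with compound for 3 days (doubling time about 20–24 h). Growth inhibition is given as IC50, the concentration inhibiting 50% of cell growth. Values are the mean of three independent experiments.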

[3] = system: HepG2; test: Effect on transcriptional activity of NF-kappaB transfected in TNF-alpha-stimulated human Hep G2 cells after 4 hrs by luciferase reporter gene assay relative to control; format: cell-based; procedure, shortened: as §1
[4] = Effect on transcriptional activity of NF-kappaB transfected in TNF-alpha-stimulated human Hep G2 cells after 4 hrs by luciferase reporter gene assay; format: cell-based; conditions: HepG2, 4 h; procedure, shortened: as §1
[5] = Effect on transcriptional activity of NF-kappaB transfected in human Hep G2 cells after 1 hr by luciferase reporter gene assay; format: cell-based; conditions: HepG2, 1 h; procedure, shortened: as §1
[6] = biological target: Transcription factor Jun (Homo sapiens) (UniProt P05412); test: Effect on transcriptional activity of AP1 transfected in TPA-stimulated human Hep G2 cells after 4 hrs by luciferase reporter gene assay relative to control; format: cell-based; conditions: HepG2; procedure, shortened: as §1
[7] = system: HepG2; test: Effect on transcriptional activity of NF-kappaB transfected in human Hep G2 cells after 1 hr by luciferase reporter gene assay relative to control; format: cell-based; procedure, shortened: as §1
[8] = biological target: Cyclic AMP-responsive element-binding protein 1 (Homo sapiens) (UniProt P16220); test: Effect on transcriptional activity of CREB transfected in forskolin-stimulated human Hep G2 cells after 4 hrs by luciferase reporter gene assay relative to control; format: cell-based; conditions: HepG2; procedure, shortened: as §1
[9] = biological target: Cyclic AMP-responsive element-binding protein 1 (Homo sapiens) (UniProt P16220); test: Effect on transcriptional activity of CREB transfected in human Hep G2 cells after 1 hr by luciferase reporter gene assay relative to control; format: cell-based; conditions: HepG2; procedure, shortened: as §1
[10] = system: KB; test: Cytotoxicity against human KB cells after 3 days; format: functional, cell-based; conditions: 72 h; procedure, shortened: as §2

Chain of Transcription factor Jun (Homo sapiens) (P05412 whole entry): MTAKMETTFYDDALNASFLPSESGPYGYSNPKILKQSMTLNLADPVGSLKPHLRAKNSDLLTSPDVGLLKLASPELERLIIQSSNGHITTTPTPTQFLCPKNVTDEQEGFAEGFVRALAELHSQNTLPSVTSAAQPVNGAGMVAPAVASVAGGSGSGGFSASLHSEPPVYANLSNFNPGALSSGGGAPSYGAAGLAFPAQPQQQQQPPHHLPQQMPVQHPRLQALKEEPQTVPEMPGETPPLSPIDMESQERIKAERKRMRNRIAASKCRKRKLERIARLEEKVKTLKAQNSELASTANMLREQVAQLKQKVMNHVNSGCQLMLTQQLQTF
Chain of Cyclic AMP-responsive element-binding protein 1 (Homo sapiens) (P16220 whole entry): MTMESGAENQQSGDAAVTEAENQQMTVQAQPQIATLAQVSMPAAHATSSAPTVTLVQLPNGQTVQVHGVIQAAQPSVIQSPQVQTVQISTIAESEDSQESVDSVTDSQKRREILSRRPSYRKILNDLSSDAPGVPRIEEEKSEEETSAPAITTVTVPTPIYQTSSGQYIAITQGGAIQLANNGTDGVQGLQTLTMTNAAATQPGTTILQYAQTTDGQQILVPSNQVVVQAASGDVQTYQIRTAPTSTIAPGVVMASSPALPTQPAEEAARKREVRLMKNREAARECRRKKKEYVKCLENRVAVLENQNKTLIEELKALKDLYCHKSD

Row | Structure (SMILES) | fold change (FC) [1] | fold change (FC) [6] | fold change (FC) [8] | fold change (FC) [9] | IC50 [2] [µM] | fold change (FC) [3] | AC50 [4] [µM] | AC50 [5] [µM] | fold change (FC) [7] | IC50 [10] [µM]
1 | O=c1cc(-c2ccccc2)oc2cc(O)c(OCc3ccccc3)c(O)c12 | 1.36 | 0.85 | 7.69 | 1.31 | 3.2 | 1.47 | – | 0.5 | 2.08 | –
2 | COc1c(O)cc2oc(-c3ccccc3)cc(=O)c2c1O [OROXYLIN A] | 1.41 | 1.27 | 2.61 | 1.28 | 16.1 | 2.5 | 5 | 4.8 | 4.12 | 31.1
3 | CC(=O)Oc1c(O)cc2oc(-c3ccccc3)cc(=O)c2c1O | 1.44 | 1.18 | 5.21 | 2.04 | 61.6 | 3.47 | 2.2 | 2.2 | 6.62 | –

Second part, led by results:

Row | fold change (FC) [1] | fold change (FC) [6] | fold change (FC) [8] | fold change (FC) [9] | Structure (SMILES) | IC50 [2] [µM] | fold change (FC) [3] | AC50 [4] [µM] | AC50 [5] [µM] | fold change (FC) [7] | IC50 [10] [µM]
4 | 1.44 | 1.26 | 2.2 | 1.35 | O=c1cc(-c2ccccc2)oc2cc(O)c(O)c(O)c12 [BAICALEIN] | 87.1 | 3.35 | 8.6 | 8.3 | 4.92 | –
5 | 1.43 | 1.05 | 7.35 | 1.59 | CCCOc1c(O)cc2oc(-c3ccccc3)cc(=O)c2c1O | > 100 | 1.36 | – | – | 1.81 | –
6 | 1.35 | 1.21 | 14.5 | 1.81 | CCOc1c(O)cc2oc(-c3ccccc3)cc(=O)c2c1O | 17.5 | 1.27 | – | 0.7 | 2.92 | –
